# Assay outcomes as filed in PubChem BioAssay.
# Hits are enriched below; roughly 2.2% of the tested compounds scored in any of these assays.
# PPC-1+TRAIL kill: PPC-1 cancer cell killing with TRAIL present. PPC-1 cells + TRAIL, ATPLite viability luminescence. cell killing (% activity), % at 4 µM or 5 µM. actives 0.41% (n = 220,000). AID 1443;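 active = cell killing above 50% in the first pass at 4 µM, then a duplicate retest at 5 µM averaging 50% or more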;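 also: plate controls were cells with TRAIL plus DMSO for no effect and medium-only wells lacking cells for full effect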
# APP 5'UTR act: APP 5'UTR luciferase reporter activation | SH-SY5Y APP 5'UTR luciferase reporter, luminescence; zero percent = DMSO vehicle wells | activation, % at 2 µM | actives 1% (n = 190,000) | AID 1276;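 active = activation above a set limit, based on mean plus 3 SD of controls, cut at about 140% in these data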
# NF-kB expr up: NF-kB expression increase, human neuronal cells | actives 1.6% (n = 190,000) | fold change at 12.5 µM | NF-kB reporter expression; stronger effect = higher value | AID 1239; in the data active = fold change above about 3.3
# C8 TRAIL sens: caspase-8 TRAIL sensitization; inhibition (viability loss, TRAIL sensitization), % at 10 µM; actives 1% (n = 360,000); NB7+C8 cells + TRAIL, ATPlite viability luminescence;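 active = compounds causing at least 50% loss of cell viability in the single-dose screen, relative to plate controls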
# FLuc act counter: firefly luciferase counter-screen for stimulation assays | ATPlite luciferase biochemical, luminescence, 10 min; 0 = ATP-free wells, 1 = DMSO control | activation factor at 10 µM | 200,000 tested, under 10 active;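 active = luciferase activation factor, scaled between plate controls, of at least 2 with compound at 10 µM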
# Target sequence (P08659 whole entry, looked up): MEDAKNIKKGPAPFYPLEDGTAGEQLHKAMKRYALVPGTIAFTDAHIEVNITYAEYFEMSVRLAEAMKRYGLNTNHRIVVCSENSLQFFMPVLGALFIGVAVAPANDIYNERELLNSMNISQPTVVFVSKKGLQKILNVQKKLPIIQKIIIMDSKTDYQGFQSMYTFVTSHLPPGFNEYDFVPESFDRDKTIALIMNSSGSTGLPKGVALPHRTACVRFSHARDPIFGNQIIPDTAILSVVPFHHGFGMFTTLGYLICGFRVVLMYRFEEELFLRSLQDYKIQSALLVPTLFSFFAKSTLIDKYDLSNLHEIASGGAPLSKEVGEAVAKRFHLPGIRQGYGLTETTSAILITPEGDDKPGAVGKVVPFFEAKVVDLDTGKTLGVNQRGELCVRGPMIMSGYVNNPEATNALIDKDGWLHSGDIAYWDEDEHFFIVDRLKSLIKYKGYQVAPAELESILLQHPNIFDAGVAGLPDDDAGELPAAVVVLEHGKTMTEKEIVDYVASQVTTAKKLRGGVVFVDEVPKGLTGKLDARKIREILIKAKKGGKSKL
#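 Assay system: Luciferase/luciferin detection reagent, cell-free biochemical luciferase assay / Read-out: luciferase activation / Benchmarks: No-ATP low control, compound-free enzyme-plus-ATP high control / Medium: PBS buffer for ATP / Detection: luminescence measurement of luciferase light output / Schedule: 10 min at ambient temperature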
# FLuc inh counter: Photinus pyralis luciferase inhibition counter-screen. P08659. ATPLite firefly luciferase biochemical luminescence, 10 min. inhibition, % at 10 µM. actives 1.5% (n = 200,000). AID 1006;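 active = inhibition above about 50% when tested at 10 µM, limit read from the data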
# The depositor's hits bear a star; . = not tested or not shown.
SMILES,PPC-1+TRAIL kill,APP 5'UTR act,NF-kB expr up,C8 TRAIL sens,FLuc act counter,FLuc inh counter
CCOc1ccc2nc(NC(=O)CN3CCOCC3)sc2c1,-6,-10,1.2,-4,0.4,61*
COc1cccc(-c2ccc(CN3C(C(C)C)C(=O)N(Cc4cn(CCC5OCCO5)nn4)CCS3(=O)=O)cc2)c1OC (stereo not given),.,.,.,-48,.,.
CCc1ccc(C(=O)NC2CCCCC2)s1,20,124,4.7*,21,0.7,34
O=C(NC(=S)N1CCN(c2ccc([N+](=O)[O-])cc2)CC1)c1ccccc1F,53*,-8,1.2,-2,1,-4
COc1ccc(N2Cc3ccc(OC)c(OC)c3C2=O)cc1,.,.,.,51*,.,.
COc1ccc(OC)c(N/C=C/C(=O)c2ccccc2)c1,.,.,.,91*,.,.
NC(Cc1ccc(Cl)cc1)c1csc(Nc2ccc(C(F)(F)F)cn2)n1 (stereo not given),.,.,.,20,.,.
CC(=O)c1ccc(NC(=O)Nc2cccnc2)cc1,.,.,.,52*,.,.
O=C(NS(=O)(=O)c1ccc2ccc(S(=O)(=O)NCCSc3ccccc3)cc2c1)c1cccc2ccccc12,.,.,.,-4,.,.
CC(C)(C)CN1C(=O)C(=O)NC[C@@H]1CC1CCCCC1,.,.,.,5,.,.
COc1ccc(S(=O)(=O)/N=C2\C=C(Nc3ccc(O)cc3)C(=O)c3ccccc32)cc1,.,.,.,96*,.,.
COc1ccc(-c2nc3ccc(Cl)cn3c2CC(C)(C)C)cc1OC,.,.,.,4,.,.
Cc1nn(-c2ccccc2)c(C)c1-c1cc(C(=O)N/N=C/c2cccnc2)[nH]n1,11,-2,1.4,.,1,-1
Cc1ccc([N+](=O)[O-])c(NC(=O)COC(=O)CCNS(=O)(=O)c2cccs2)c1C,.,.,.,-5,.,.
COc1ccc(-c2nc3ccccc3n2Cc2ccccc2)cc1,8,0,0.94,5,1,5
COc1ccc(C(=O)Nc2ccc3[nH]ccc3c2)cc1,.,.,.,93*,.,.
OC[C@@H]1CN(Cc2ccc3c(c2)OCO3)C[C@H](n2cnc3c(NC4CCC4)ncnc32)O1,.,.,.,-16,.,.
CC(=O)NS(=O)(=O)c1ccc(NC(=O)CSc2ccccc2)cc1,5,.,.,-8,.,.
Cc1ccc(/C=C/C(=O)Nc2ccc(N(C)C)cc2)o1,20,80,1.1,18,0.3,67*
O=C(NCCCN1CCOCC1)c1cc(-c2cccs2)on1,-2,22,7.3*,17,1,-3
O=C(Oc1c(Cl)cc(Cl)c2cccnc12)c1cccs1,24,1,1,29,1,-4
COc1ccc(CCNC(=O)C2CCN(Cc3nc(-c4cccc(Cl)c4)oc3C)CC2)cc1OC,18,-16,0.78,54*,1.1,-8
COc1ccc(Cc2nnc(N/N=C/c3ccc(O)cc3)[nH]c2=O)cc1OC,28,-86,1.4,61*,0.9,9
Cc1ccc(NC(=O)c2ccc(CSc3nnc(C)s3)cc2)cc1,42,70,3.9*,34,0.4,56*
O=C(COC(=O)c1ccccc1C(=O)c1ccc(Cl)c([N+](=O)[O-])c1)NC1CCCCCC1,16,8,1,94*,1,3
SMILES,PPC-1+TRAIL kill,APP 5'UTR act,NF-kB expr up,C8 TRAIL sens,FLuc act counter,FLuc inh counter
Nc1cc(=O)[nH]c(SCC(=O)N2CCCc3ccccc32)n1,-12,-12,0.95,-2,1.1,-6
CC(=O)OCCCN1c2ccccc2Nc2nnc(-c3ccccc3)cc21,25,171*,2.1,42,0.5,48
CN(c1cccc(F)c1)c1cc2c(c3c1ccn3C)C1CCC2O1 (stereo not given),.,.,.,-4,.,.
Cc1ccc(-c2nc3[nH]c(=O)cc(NC(=O)c4cccs4)n3n2)cc1,5,.,.,20,.,.
CCOC(=O)Cn1c(-c2ccccn2)nc2ccccc21,15,1,0.84,6,1,-4
COc1ccc(OC)c(N/C(C)=C/C(=O)c2ccccc2)c1,44,77,1.1,45,0.2,76*
CCCCc1ccc(-c2nc(-c3ccncc3)no2)cc1,14,176*,7*,4,0.9,13
O=C(N[C@@H]1CC[C@@H](CCn2cc(-c3ccccc3)nn2)O[C@@H]1CO)c1cnccn1,.,.,.,9,.,.
O=C(NC1CCCCC1)C(c1cccnc1)N(C(=O)CCl)c1ccc(F)cc1 (stereo not given),1,.,0.09,94*,1.1,-8
CC(C)Cc1nc2oc3c(NCCCN4CCOCC4)ncnc3c2c2c1CCC2,18,16,0.65,17,1.1,-7
CC1(C(=O)Nc2ccc(Cl)c(Cl)c2)CCN1C(=O)Cc1ccc(-c2ccccc2)cc1 (stereo not given),.,.,.,10,.,.
COc1ccc(N(C(=O)CCl)C(C(=O)NCCc2ccccc2)c2cccs2)cc1Cl (stereo not given),89*,2,0.13,95*,1,1
CCN(CC)c1ccc2cc(C(=O)c3cccs3)c(=O)oc2c1,.,.,.,18,.,.
O=C(O)CCCNC(=O)Nc1ccccc1,11,3,13*,0,1.1,-5
CC(C)(C)OC(=O)NCc1ccc(NC(=O)c2nc[nH]c2C(=O)NCCCCNC(=O)c2[nH]cnc2C(=O)Nc2ccc(CNC(=O)OC(C)(C)C)cc2)cc1,.,.,.,84*,.,.
CCc1nc2ccc(C(=O)NCc3ccc(OC)cc3)cn2c1N(C)CCC(C)C,.,.,.,-6,.,.
CC(C)CC(=O)NC(c1cccs1)c1ccc2cccnc2c1O (stereo not given),.,-82,0.92,36,1,-4
O=C(O)CSc1cc(NS(=O)(=O)c2ccc(Br)cc2)c2ccccc2c1O,.,.,.,48*,.,.
O=C(Oc1ccc(F)cc1C(=O)/C=C/c1cccs1)c1cccc([N+](=O)[O-])c1,-2,-43,4.5*,-2,1,-5
O=C(CC[C@H]1O[C@@H](n2ccc(=O)[nH]c2=O)[C@H](O)[C@@H]1O)NC1CCN(Cc2ccccc2)C1 (stereo not given in full),.,.,.,4,.,.
Cc1ccc(N(Cc2cc(=O)[nH]c3ccccc23)C(=O)CCl)c(C)c1,.,.,.,52*,.,.
CCCc1ccc(-c2ccc(F)c(N)c2)nc1,38,140*,4.2*,69*,0.1,90*
CC(C)(C)C(=O)Nc1ccc(-c2nc3ccccc3c(=O)o2)cc1,41,12,0.27,59*,0,96*
CC(=NO)C1(C)CC=CCC1CO (stereo not given),.,.,.,4,.,.
C[C@@H]1CN([C@@H](C)CO)C(=O)c2cc(Br)cnc2O[C@H]1CN(C)C(=O)c1ccc2c(c1)OCO2,.,.,.,-4,.,.
Nc1nc2ccc(Cl)cc2cc1C(=O)NCCc1c[nH]c2ccccc12,.,.,.,14,.,.
Cc1ccc(S(=O)(=O)Cc2cc(F)c([N+](=O)[O-])cc2[N+](=O)[O-])cc1,.,.,.,65*,.,.
Cc1ccn2cc(-c3cccc(NS(C)(=O)=O)c3)nc2c1,32,90,2.8,27,0.4,58*
Cc1ccc(C(=O)O)cc1N1C(=O)c2cccc3c([N+](=O)[O-])ccc(c23)C1=O,.,.,.,17,.,.
